Test results: ChEMBL document CHEMBL3098102, “1,2,3-Triazole-derived naphthalimides as a novel type of potential antimicrobial agents: synthesis, antimicrobial activity, interaction with calf thymus DNA and human serum albumin” (Bioorg Med Chem Lett, 2014)
In brackets after ≈: the same amount, converted by molar mass.

Tests used:
Type in all cases: functional
[1] = system: Shigella dysenteriae; assay: Antimicrobial activity against Shigella dysenteriae after 24 hrs by two-fold serial dilution method
[2] = system: Pseudomonas aeruginosa; assay: Antimicrobial activity against Pseudomonas aeruginosa after 24 hrs by two-fold serial dilution method
Method in brief: (§1)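 MIC read by broth microdilution in microdilution plates.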

[3] = system: Escherichia coli; assay: Antimicrobial activity against Escherichia coli DH52 after 24 hrs by two-fold serial dilution method; conditions: DH52, 24 h
[4] = Antimicrobial activity against Bacillus proteus after 24 hrs by two-fold serial dilution method; method in brief: as §1
[5] = system: Micrococcus luteus; assay: Antimicrobial activity against Micrococcus luteus ATCC 4698 after 24 hrs by two-fold serial dilution method; conditions: ATCC 4698, 24 h
[6] = system: Bacillus subtilis; assay: Antimicrobial activity against Bacillus subtilis after 24 hrs by two-fold serial dilution method; method in brief: as §1
[7] = system: Staphylococcus aureus; assay: Antimicrobial activity against methicillin-resistant Staphylococcus aureus N315 after 24 hrs by two-fold serial dilution method; conditions: N315, 24 h
[8] = system: Staphylococcus aureus; assay: Antimicrobial activity against Staphylococcus aureus ATCC 25923 after 24 hrs by two-fold serial dilution method; conditions: ATCC 25923, 24 h
[9] = system: Saccharomyces cerevisiae; assay: Antimicrobial activity against Saccharomyces cerevisiae by two-fold serial dilution method; method in brief: as §1
[10] = system: Aspergillus flavus; assay: Antimicrobial activity against Aspergillus flavus after 24 hrs by two-fold serial dilution method; method in brief: as §1
[11] = system: Candida albicans; assay: Antimicrobial activity against Candida albicans after 24 hrs by two-fold serial dilution method; method in brief: as §1
[12] = system: Escherichia coli; assay: Ratio of chloromycin MIC to compound MIC for Escherichia coli DH52 after 24 hrs by two-fold serial dilution method

| Structure (SMILES) | MIC [1] [µg/mL] | MIC [2] [µg/mL] | MIC [3] [µg/mL] | MIC [4] [µg/mL] | MIC [5] [µg/mL] | MIC [6] [µg/mL] | MIC [7] [µg/mL] | MIC [8] [µg/mL] | MIC [9] [µg/mL] | MIC [10] [µg/mL] | MIC [11] [µg/mL] | Ratio [12] |
| --- | --- | --- | --- | --- | --- | --- | --- | --- | --- | --- | --- | --- |
| CCn1cc(C(=O)O)c(=O)c2cc(F)c(N3CCNCC3)cc21 [NORFLOXACIN] | 2 (≈ 6.26 µM) | 1 (≈ 3.13 µM) | 2 (≈ 6.26 µM) | 2 (≈ 6.26 µM) | 1 (≈ 3.13 µM) | 2 (≈ 6.26 µM) | 1 (≈ 3.13 µM) | 4 (≈ 12.5 µM) | – | – | – | – |
| CCCCn1cc(CN(Cc2cn(CCCC)nn2)N2C(=O)c3cccc4c(Br)ccc(c34)C2=O)nn1.Cl.Cl | > 512 | > 512 | > 512 | > 512 | > 512 | 512 | > 512 | > 512 | > 512 | 64 | > 512 | – |
| O=C1c2cccc3c(Br)ccc(c23)C(=O)N1N(Cc1cn(Cc2ccc(F)cc2)nn1)Cc1cn(Cc2ccc(F)cc2)nn1 | > 512 | > 512 | 32 (≈ 47.8 µM) | > 512 | 512 (≈ 765 µM) | > 512 | > 512 | > 512 | > 512 | > 512 | > 512 | – |
| Cl.Cl.O=C1c2cccc3c(Br)ccc(c23)C(=O)N1N(Cc1cn(Cc2ccccc2F)nn1)Cc1cn(Cc2ccccc2F)nn1 | > 512 | > 512 | 16 | > 512 | 256 | > 512 | > 512 | > 512 | > 512 | 64 | > 512 | – |
| O=C1c2cccc3c(Br)ccc(c23)C(=O)N1N(Cc1cn(Cc2ccc([N+](=O)[O-])cc2)nn1)Cc1cn(Cc2ccc([N+](=O)[O-])cc2)nn1 | > 512 | > 512 | 256 (≈ 354 µM) | > 512 | 512 (≈ 708 µM) | 256 (≈ 354 µM) | > 512 | > 512 | > 512 | > 512 | > 512 | – |
| Cl.Cl.O=C1c2cccc3c(Br)ccc(c23)C(=O)N1N(Cc1cn(Cc2ccc(F)cc2F)nn1)Cc1cn(Cc2ccc(F)cc2F)nn1 | > 512 | > 512 | 32 | > 512 | 512 | 128 | > 512 | > 512 | > 512 | > 512 | 512 | – |
| CCCCn1cc(CN(Cc2cn(CCCC)nn2)N2C(=O)c3cccc4c(Br)ccc(c34)C2=O)nn1 | > 512 | > 512 | > 512 | > 512 | > 512 | > 512 | > 512 | > 512 | > 512 | 64 (≈ 113 µM) | > 512 | – |
| O=C1c2cccc3c(Br)ccc(c23)C(=O)N1N(Cc1cn(Cc2cccc(Cl)c2)nn1)Cc1cn(Cc2cccc(Cl)c2)nn1 | > 512 | 64 (≈ 91.1 µM) | 2 (≈ 2.85 µM) | > 512 | > 512 | 256 (≈ 364 µM) | > 512 | 256 (≈ 364 µM) | 64 (≈ 91.1 µM) | > 512 | 64 (≈ 91.1 µM) | 2 |
| Cl.Cl.O=C1c2cccc3c(Br)ccc(c23)C(=O)N1N(Cc1cn(Cc2cccc(F)c2)nn1)Cc1cn(Cc2cccc(F)c2)nn1 | > 512 | > 512 | 16 | > 512 | 256 | > 512 | > 512 | > 512 | > 512 | 32 | > 512 | – |
| O=C1c2cccc3c(Br)ccc(c23)C(=O)N1N(Cc1cn(Cc2ccc(F)cc2F)nn1)Cc1cn(Cc2ccc(F)cc2F)nn1 | > 512 | > 512 | 64 (≈ 90.7 µM) | > 512 | 512 (≈ 726 µM) | 256 (≈ 363 µM) | > 512 | > 512 | > 512 | > 512 | > 512 | – |
| Cl.Cl.Cl.Cl.O=C1c2cccc3c(Br)ccc(c23)C(=O)N1N(Cc1cn(Cc2cccc(Cl)c2)nn1)Cc1cn(Cc2cccc(Cl)c2)nn1 | 512 | 64 | 2 | 512 | > 512 | 256 | 256 | 256 | 64 | > 512 | 16 | 2 |
| OC(Cn1cncn1)(Cn1cncn1)c1ccc(F)cc1F [FLUCONAZOLE] | – | – | – | – | – | – | – | – | 4 (≈ 13.1 µM) | 256 (≈ 836 µM) | 2 (≈ 6.53 µM) | – |
| O=C1c2cccc3c(Br)ccc(c23)C(=O)N1N(Cc1cn(Cc2ccccc2F)nn1)Cc1cn(Cc2ccccc2F)nn1 | > 512 | > 512 | 32 (≈ 47.8 µM) | > 512 | 256 (≈ 382 µM) | > 512 | > 512 | > 512 | > 512 | 64 (≈ 95.6 µM) | > 512 | – |
| CCCCCCn1cc(CN(Cc2cn(CCCCCC)nn2)N2C(=O)c3cccc4c(Br)ccc(c34)C2=O)nn1 | > 512 | 512 (≈ 824 µM) | 512 (≈ 824 µM) | > 512 | > 512 | > 512 | > 512 | > 512 | > 512 | 64 (≈ 103 µM) | > 512 | – |
| O=C1c2cccc3c(Br)ccc(c23)C(=O)N1N(Cc1cn(Cc2cccc(F)c2)nn1)Cc1cn(Cc2cccc(F)c2)nn1 | > 512 | > 512 | 16 (≈ 23.9 µM) | > 512 | 256 (≈ 382 µM) | > 512 | > 512 | > 512 | > 512 | 32 (≈ 47.8 µM) | > 512 | – |
| Cl.Cl.Cl.Cl.Cl.Cl.O=C1c2cccc3c(Br)ccc(c23)C(=O)N1N(Cc1cn(Cc2ccc(Cl)cc2Cl)nn1)Cc1cn(Cc2ccc(Cl)cc2Cl)nn1 | > 512 | > 512 | 4 | > 512 | 256 | > 512 | > 512 | > 512 | > 512 | 32 | > 512 | 2 |
| Cl.Cl.Cl.Cl.O=C1c2cccc3c(Br)ccc(c23)C(=O)N1N(Cc1cn(Cc2ccc(Cl)cc2)nn1)Cc1cn(Cc2ccc(Cl)cc2)nn1 | 256 | 512 | 2 | > 512 | 32 | 256 | 512 | 256 | > 512 | 256 | > 512 | 2 |
| CCCCCCn1cc(CN(Cc2cn(CCCCCC)nn2)N2C(=O)c3cccc4c(Br)ccc(c34)C2=O)nn1.Cl.Cl | > 512 | 512 | 512 | > 512 | 512 | > 512 | > 512 | > 512 | > 512 | 32 | > 512 | – |
| Cl.Cl.O=C1c2cccc3c(Br)ccc(c23)C(=O)N1N(Cc1cn(Cc2ccc(F)cc2)nn1)Cc1cn(Cc2ccc(F)cc2)nn1 | > 512 | > 512 | 32 | 512 | 512 | > 512 | > 512 | > 512 | > 512 | 512 | > 512 | – |
| O=C(N[C@H](CO)[C@H](O)c1ccc([N+](=O)[O-])cc1)C(Cl)Cl [CHLORAMPHENICOL] | 32 (≈ 99 µM) | 4 (≈ 12.4 µM) | – | 32 (≈ 99 µM) | – | 32 (≈ 99 µM) | – | – | – | – | – | – |
